Rows were chosen to be rich in hits. Some 3.2% of all compounds tested hit in one or more screens of this group.
SMARCA2 act: increases SMARCA2 function in MMTV reporter cells. MG213 cells, MMTV-luciferase reporter, dexamethasone, overnight. activation, % at 9.1 µM. 370,000 tested, 1% active. AID 652017; in the data active = activation above about 7.8%
NR2E3 ag-1: activates human NR2E3 receptor | Q9Y5X4 | CHO-S Gal4-NCOR/VP16-NR2E3 two-hybrid, luciferase | inhibition of corepressor binding, % at 3.98 µM | 360,000 tested, 0.35% active | AID 602229;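 active = inhibition above the mean of all tested compounds plus 3 SD, cut at about 70% in these data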;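 also: higher means lower luciferase signal from less NR2E3 corepressor binding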
Target sequence (Q9Y5X4 whole entry, looked up, the tested form may be a part): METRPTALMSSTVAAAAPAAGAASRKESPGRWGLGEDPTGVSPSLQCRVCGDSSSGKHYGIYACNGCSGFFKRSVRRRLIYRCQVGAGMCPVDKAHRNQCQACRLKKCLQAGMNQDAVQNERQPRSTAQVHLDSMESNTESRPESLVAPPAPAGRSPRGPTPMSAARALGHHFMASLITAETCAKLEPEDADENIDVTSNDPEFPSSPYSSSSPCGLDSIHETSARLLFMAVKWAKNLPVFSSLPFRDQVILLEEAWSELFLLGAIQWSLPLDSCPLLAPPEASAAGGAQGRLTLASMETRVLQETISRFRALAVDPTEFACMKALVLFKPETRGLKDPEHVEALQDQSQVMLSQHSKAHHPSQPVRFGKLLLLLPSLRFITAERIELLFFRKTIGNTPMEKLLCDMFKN
DAX1 inh-1: NR0B1 (DAX1) inhibition; P51843; inhibition, % at 6.75 µM; HEK293 Gal4-DAX1 luciferase reporter, luminescence; 340,000 tested, 0.99% active;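 active = inhibition above the mean over all tested compounds plus 3 SD, cut at about 4.2% in these data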;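 also: inhibition shows as a rise in luminescence from relieved DAX1 repression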
Target sequence (P51843 207-470 limits assumed): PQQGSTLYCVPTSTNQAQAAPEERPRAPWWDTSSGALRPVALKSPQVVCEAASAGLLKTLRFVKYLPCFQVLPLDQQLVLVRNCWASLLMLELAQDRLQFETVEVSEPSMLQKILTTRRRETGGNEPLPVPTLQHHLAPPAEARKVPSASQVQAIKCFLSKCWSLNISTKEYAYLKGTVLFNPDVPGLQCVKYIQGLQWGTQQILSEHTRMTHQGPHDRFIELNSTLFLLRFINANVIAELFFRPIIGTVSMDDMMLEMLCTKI
DAX1 inh-2: DAX1 (NR0B1) inhibition, primary screen | inhibition, % at 6.8 µM | HEK293T StAR-luciferase reporter, SF-1/DAX-1 repression relief | AID 652010 | 370,000 tested, 1.1% active;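 active = inhibition above the mean over all tested compounds plus 3 SD, cut at about 3.6% in these data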;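 also: higher inhibition means more luminescence from relief of DAX-1 repression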
NR2E3 ag-2: activates human photoreceptor nuclear receptor NR2E3; Q9Y5X4; GST-NR2E3/biotin-RetCOR TR-FRET, 1536-well; inhibition of corepressor binding, % at 4.78 µM; 320,000 tested, 0.12% active; AID 2300;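 active = percent inhibition above the cutoff of mean plus 3 SD of all tested compounds, set per screening campaign, cut at about 20% in these data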
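Material: NR2E3–RetCOR corepressor complex / Amount: 1.35 nM GST-NR2E3 / Medium: Tris pH 7.5 / Compound: single nominal compound dose of 4.8 µM / Incubation: 5 h at 4 °C / Technique: TR-FRET, Eu(K)-anti-GST donor, streptavidin-D2 acceptor, ex 340, em 617/671 nm / Read-out basis: percent loss of FRET ratio relative to control wells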
JMJD2C inh: inhibitors of human GASC-1 (JMJD2C) demethylase. GST-JMJD2C(1-420) H3K9me3 demethylation, DELFIA europium. Q9H3R0. AID 2099. inhibition, % at 2.35 µM. 330,000 tested, 0.069% active;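 active = more than half of a compound's replicate wells show inhibition beyond 50%, single wells judged on their own value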;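 also: signal counts dimethyl H3K9 product captured on neutravidin plate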
SMARCA2 act conf: SMARCA2 activation, confirmation screen. shares compounds with SMARCA2 act. MG213 cells, MMTV-luciferase with dexamethasone, luminescence, overnight; MG213 cells expressing E1A, Rb sequestered; DMSO wells 0%, reference activator 100%. activation, % at 9.1 µM. 3,500 tested, 30% active. AID 652260;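 active = activation above its plate's cutoff, the mean activation of tested wells plus 3 SD, cut at about 7.9% in these data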
GAL4-VP16 Luc: activates GAL4-VP16 luciferase, flagging SMARCA2 activator hits; activation, % at 9.1 µM; shares compounds with SMARCA2 act; 3,500 tested, 41% active; HEK293 GAL4-VP16 pG5luc reporter, luciferase luminescence; scaled: DMSO wells 0%, SAHA wells 100%;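 active = activation above the solvent-only control well mean plus 3 SD, averaged across control plates, cut at about 5.2% in these data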
Hits are given with their value.

What do the screens show for `CCOc1ccc(/C=N/NS(=O)(=O)c2ccc(C)cc2)cc1OC`?
SMARCA2 act: inactive; NR2E3 ag-1: inactive; DAX1 inh-1: inactive; DAX1 inh-2: inactive; JMJD2C inh: inactive

Results for Nc1nc2ccc(Cl)cc2cc1C(=O)NCc1ccccc1Br ?
SMARCA2 act: inactive; DAX1 inh-2: inactive

What do the screens show for `COc1ccc(C2C(C#N)=C(N)N(c3cccnc3)C3=C2C(=O)CC(C)(C)C3)cc1OC` (stereo not drawn)?
SMARCA2 act: 9.2; NR2E3 ag-1: inactive; DAX1 inh-1: inactive; DAX1 inh-2: inactive; NR2E3 ag-2: inactive; JMJD2C inh: inactive; SMARCA2 act conf: inactive; GAL4-VP16 Luc: inactive

How did COc1ccc(CC(=O)O/N=C(\N)c2ccccn2)cc1 do in these assays?
SMARCA2 act: 8.0; NR2E3 ag-1: inactive; DAX1 inh-1: inactive; DAX1 inh-2: inactive; NR2E3 ag-2: inactive; JMJD2C inh: inactive; SMARCA2 act conf: inactive; GAL4-VP16 Luc: 6.4

Results for CC(=O)Nc1sc(NC(=O)c2ccc([N+](=O)[O-])cc2)nc1-c1cccs1 ?
SMARCA2 act: 9.4; NR2E3 ag-1: inactive; DAX1 inh-1: inactive; DAX1 inh-2: inactive; NR2E3 ag-2: inactive; JMJD2C inh: inactive; SMARCA2 act conf: inactive; GAL4-VP16 Luc: inactive

What do the screens show for `COc1cccc(CO[C@H]2C=C[C@@H](c3ccccc3)O[C@@H]2COC(C)=O)c1`?
SMARCA2 act: inactive; DAX1 inh-2: inactive

What do the screens show for `CCCC(=O)NNC(=O)c1ccoc1C`?
SMARCA2 act: inactive; NR2E3 ag-1: inactive; DAX1 inh-1: inactive; DAX1 inh-2: inactive; NR2E3 ag-2: inactive; JMJD2C inh: inactive

Results for O=C(CNS(=O)(=O)c1ccc(Cl)s1)N1CCN(c2ccccn2)CC1 ?
SMARCA2 act: inactive; DAX1 inh-2: inactive

What do the screens show for `COc1ccc(-c2ccc(C(=O)NCc3ccc(F)c(F)c3)c3occc23)c(C)c1`?
SMARCA2 act: inactive; NR2E3 ag-1: inactive; DAX1 inh-2: inactive

How did Cc1cccc(C(=O)Nc2cccc3cccnc23)c1 do in these assays?
SMARCA2 act: inactive; NR2E3 ag-1: inactive; DAX1 inh-1: inactive; DAX1 inh-2: inactive; JMJD2C inh: inactive

Results for Nc1nccnc1C(=O)N/N=C/c1ccco1 ?
SMARCA2 act: 9.6; NR2E3 ag-1: inactive; DAX1 inh-1: 6.9; DAX1 inh-2: inactive; NR2E3 ag-2: inactive; JMJD2C inh: inactive; SMARCA2 act conf: inactive; GAL4-VP16 Luc: inactive

Results for COc1ccccc1CC(=O)NCCN1C(=O)C2C3C=CC(C3)C2C1=O (stereo not drawn) ?
SMARCA2 act: inactive; DAX1 inh-2: inactive

Results for Oc1ccc(-c2nc3ccccc3s2)c(O)c1 ?
SMARCA2 act: 14; NR2E3 ag-1: inactive; DAX1 inh-1: inactive; DAX1 inh-2: inactive; NR2E3 ag-2: inactive; JMJD2C inh: inactive; SMARCA2 act conf: inactive; GAL4-VP16 Luc: 10

What do the screens show for `CCN(CC)c1ccc(C=N/C(C#N)=C(\N)C#N)cc1`?
SMARCA2 act: 8.8; NR2E3 ag-1: inactive; DAX1 inh-1: inactive; DAX1 inh-2: inactive; NR2E3 ag-2: inactive; JMJD2C inh: inactive; SMARCA2 act conf: inactive; GAL4-VP16 Luc: 7.5

Results for CC(Oc1cccc(Br)c1)C(=O)NNC(=O)CCS(=O)(=O)c1ccccc1 (stereo not drawn) ?
SMARCA2 act: inactive; NR2E3 ag-1: inactive; DAX1 inh-1: inactive; DAX1 inh-2: inactive; JMJD2C inh: inactive

Results for CCC1CCCCN1CCCNC(=O)c1ccc2nc(N3CCC(C)CC3)sc2c1 (stereo not drawn) ?
SMARCA2 act: inactive; NR2E3 ag-1: inactive; DAX1 inh-1: inactive; DAX1 inh-2: inactive; NR2E3 ag-2: inactive; JMJD2C inh: inactive

How did COc1ccccc1OCCn1nnc2ccccc21 do in these assays?
SMARCA2 act: 11; NR2E3 ag-1: inactive; DAX1 inh-1: inactive; DAX1 inh-2: inactive; NR2E3 ag-2: inactive; JMJD2C inh: inactive; SMARCA2 act conf: inactive; GAL4-VP16 Luc: inactive

What do the screens show for `O=C(Nc1cccc(C(=O)Nc2cccc(Br)c2)c1)c1ccccc1`?
SMARCA2 act: inactive; NR2E3 ag-1: inactive; DAX1 inh-1: inactive; DAX1 inh-2: inactive; NR2E3 ag-2: inactive; JMJD2C inh: inactive

What do the screens show for `CCOc1ccc(C2N(c3ccc(Cl)cc3)C(=O)C3CCCN32)cc1OC` (stereo not drawn)?
SMARCA2 act: inactive; NR2E3 ag-1: inactive; DAX1 inh-1: inactive; DAX1 inh-2: inactive; NR2E3 ag-2: inactive; JMJD2C inh: inactive

What do the screens show for `O=C(Nc1cc(-c2ccccc2)[nH]n1)c1ccccc1F`?
SMARCA2 act: 9.3; NR2E3 ag-1: inactive; DAX1 inh-2: inactive; NR2E3 ag-2: inactive; JMJD2C inh: inactive; SMARCA2 act conf: inactive; GAL4-VP16 Luc: 10

What do the screens show for `Cc1ccc(CCNC(=O)CCS(=O)(=O)c2cc3c(cc2C)NC(=O)CO3)cc1`?
SMARCA2 act: 12; NR2E3 ag-1: inactive; DAX1 inh-1: inactive; DAX1 inh-2: inactive; NR2E3 ag-2: inactive; JMJD2C inh: inactive; SMARCA2 act conf: inactive; GAL4-VP16 Luc: inactive

What do the screens show for `CCCC(CCC)=NNC(=O)c1ccccc1F`?
SMARCA2 act: 8.2; NR2E3 ag-1: inactive; DAX1 inh-1: inactive; DAX1 inh-2: inactive; NR2E3 ag-2: inactive; JMJD2C inh: inactive; SMARCA2 act conf: inactive; GAL4-VP16 Luc: inactive

Results for O=C(COC(=O)c1cccc(O)c1)c1ccccc1 ?
SMARCA2 act: 8.5; NR2E3 ag-1: inactive; DAX1 inh-1: inactive; DAX1 inh-2: inactive; NR2E3 ag-2: inactive; JMJD2C inh: inactive; SMARCA2 act conf: 13.2; GAL4-VP16 Luc: inactive

Results for CNc1ncnc2c1ncn2[C@@H]1O[C@H](CO)[C@@H](O)[C@H]1O ?
SMARCA2 act: 8.4; NR2E3 ag-1: inactive; DAX1 inh-1: inactive; DAX1 inh-2: inactive; NR2E3 ag-2: inactive; SMARCA2 act conf: inactive; GAL4-VP16 Luc: inactive

Results for Cc1ccc2c(c1)C1CS(=O)(=O)N(CC(C)C)C(=O)N1C2 (stereo not drawn) ?
SMARCA2 act: inactive; DAX1 inh-2: inactive

Results for CCOC(=O)[C@@]12CCCC=C1N(CCc1ccc(Cl)cc1)C(=O)[C@H]2CC(=O)NCCc1ccccc1OC ?
SMARCA2 act: inactive; DAX1 inh-2: inactive

Compound activity from PubChem BioAssay.
